Assay results published in publication PMC6333999 (Cancer Research and Treatment : Official Journal of Korean …, 2018).
Blank lines part the entries; values can stand above or below the molecule they belong to.

Experiments:
p38α [1] = settings: background statement, no reference given; cited from earlier work
p38α [2] = assay: Percentage inhibition assay by ELISA; assay type: biochemical; settings: ATF-2 substrate, same experiment as p38δ
How it was run: (§1)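 Added to ATF-2-coated plates, 1 h at 37°C. Anti-phospho-ATF-2 1:400, then AP anti-rabbit IgG 1:4,000, each 1 h at 37°C. pNPP (pH 8.1) 90 min, NaOH stop, A405. Enzyme without peptide taken as 100% activity for % inhibition.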

p38δ = assay: Percentage inhibition assay by ELISA; assay type: biochemical
How it was run: as §1

p38α [3] = assay: SPR binding of peptide with p38α; settings: BIAcore 3000, p38α on Ni-NTA chip, peptide in HBS-EP buffer
How it was run: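 Pure p38α protein captured on an Ni-NTA chip. Test peptide in HBS-EP buffer injected at 0.23, 0.46 and 0.77 mM. Sensorgrams recorded, and association (KA) and dissociation (KD) constants fitted from them.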

[4] = target: T1, recombinant GST-tag p38δ protein (UniProt O15264); assay: SPR
T1 sequence: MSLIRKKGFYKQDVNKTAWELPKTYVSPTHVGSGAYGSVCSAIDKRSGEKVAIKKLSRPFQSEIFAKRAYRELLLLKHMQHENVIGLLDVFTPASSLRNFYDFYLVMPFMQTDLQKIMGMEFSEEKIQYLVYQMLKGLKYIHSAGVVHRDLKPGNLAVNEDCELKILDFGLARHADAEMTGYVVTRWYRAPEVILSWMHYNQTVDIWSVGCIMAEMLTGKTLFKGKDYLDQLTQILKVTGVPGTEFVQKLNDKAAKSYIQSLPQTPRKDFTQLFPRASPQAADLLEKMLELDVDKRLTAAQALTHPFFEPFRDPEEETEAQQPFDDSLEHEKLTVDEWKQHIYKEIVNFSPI

Molecule: C[S+]([O-])c1ccc(-c2nc(-c3ccncc3)c(-c3ccc(F)cc3)[nH]2)cc1 (stereo not drawn) [SB203580]
specificity for p38α (p38α [1]): very specific p38α inhibitor

binding to p38α (p38α [3]): no binding was observed
Molecule: WFYH
inhibition of p38α (p38α [2]): no inhibition | percentage inhibition of p38δ (p38δ; 75 μM peptide, ELISA, ATF-2 substrate, 100 μM ATP, pH 7.5, 37°C, 1 hour, 405 nm): 77% | phosphorylation of ATF-2 by p38δ (p38δ; kinetic assays, pure p38δ protein incubated with peptide): reduction in phosphorylation of ATF-2

Kd [4]: 0.704 nM
Molecule: WFYH [WFYH tetrapeptide]
